Assay results taken from ChEMBL document CHEMBL1128230, “5'-[4-(Pivaloyloxy)-1,3,2-dioxaphosphorinan-2-yl]-2'-deoxy-5-fluorouridine: a membrane-permeating prodrug of 5-fluoro-2'-deoxyuridylic acid (FdUMP)” (J Med Chem, 1995).

Tests used:
[1] = test system: CHO-FU; assay: Growth inhibitory activity against CHO/FU cells in culture.; assay type: functional, cell-based; details: Cricetulus griseus
Outline: (§1)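 CHO cells and FU-resistant CHO subline plated at about 200 cells per 35-mm dish and cloned with drug at 0, 0.5, 1.5, 5, 10, 50 and 100 µM for 7 days at 37 °C in humidified CO2. Clones fixed in 10% formaldehyde and stained with 0.1% crystal violet. Minimum inhibitory concentration is the lowest concentration giving colonies of fewer than 50 cells.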

[2] = test system: CHO; assay: Growth inhibitory activity against CHO cells in culture.; assay type: functional, cell-based; details: Cricetulus griseus; outline: as §1
[3] = test system: Mus musculus; assay: Percentage increase in life span of treated mice implanted intraperitoneally with P-388 leukemia resistant cells compared with controls at a dose of 67 mg/kg.; assay type: functional; details: P388, ip, route intraperitoneal
Outline: (§2)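 Male BDF1 mice (six per group, average 22 g) inoculated ip with 1 × 10^6 P-388 cells, wild-type or FU-resistant subline, on day 0. Drugs given ip daily for 5 consecutive days starting 24 h after implantation, in 0.9% saline or Emulphor 620 vehicle; followed until death. Median survival of treated (T) vs saline controls (C); % ILS = (T/C − 1) × 100; body weight change recorded.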

[4] = test system: Mus musculus; assay: Median survival time of […] implanted intraperitoneally with P-388 leukemia resistant cells at a dose of 67 mg/kg.; assay type: functional; details: route intraperitoneal
[5] = test system: Mus musculus; assay: Average percentage weight change on day 5 in mice implanted intraperitoneally with P-388 leukemia sensitive cells at a dose of 67 mg/kg.; assay type: functional; details: route intraperitoneal
Outline: (§3)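 Male BDF1 mice, six per group, average weight 22 g; 1 × 10^6 P-388 cells (FU-sensitive P-388/0 or FU-resistant P-388/FU) inoculated ip on day 0. Dosing ip daily for 5 consecutive days starting 24 h after implantation. Saline vehicle for FU and FUdR; Emulphor 620 formulation for the prodrug. Followed until death. % ILS = (T/C − 1) × 100 from median survival versus saline-treated controls.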

[6] = test system: Mus musculus; assay: Average percentage weight change on day 5 in mice implanted intraperitoneally with P-388 leukemia resistant cells at a dose of 100 mg/kg.; assay type: functional; details: route intraperitoneal; outline: as §3
[7] = test system: Mus musculus; assay: Median survival time of […] implanted intraperitoneally with P-388 leukemia resistant cells at a dose of 100 mg/kg.; assay type: functional; details: route intraperitoneal
[8] = test system: Mus musculus; assay: Median survival time of […] implanted intraperitoneally with P-388 leukemia resistant cells at a dose of 150 mg/kg.; assay type: functional; details: route intraperitoneal
[9] = test system: Mus musculus; assay: Percentage increase in life span of treated mice implanted intraperitoneally with P-388 leukemia resistant cells compared with controls at a dose of 100 mg/kg.; assay type: functional; details: P388, ip, route intraperitoneal; outline: as §2
[10] = test system: Mus musculus; assay: Median survival time of 15 mice implanted intraperitoneally with P-388 leukemia sensitive cells at a dose of 150 mg/kg.; assay type: functional; details: route intraperitoneal
[11] = test system: Mus musculus; assay: Average percentage weight change on day 5 in mice implanted intraperitoneally with P-388 leukemia sensitive cells at a dose of 150 mg/kg.; assay type: functional; details: route intraperitoneal; outline: as §3
[12] = test system: Mus musculus; assay: Percentage increase in life span of treated mice implanted intraperitoneally with P-388 leukemia sensitive cells compared with controls at a dose of 150 mg/kg.; assay type: functional; details: P388, ip, route intraperitoneal; outline: as §2
[13] = test system: Mus musculus; assay: Average percentage weight change on day 5 in mice implanted intraperitoneally with P-388 leukemia sensitive cells at a dose of 100 mg/kg at a dose of 100 mg/kg.; assay type: functional; outline: as §3
[14] = test system: Mus musculus; assay: Median survival time of […] implanted intraperitoneally with P-388 leukemia sensitive cells at a dose of 100 mg/kg.; assay type: functional; details: route intraperitoneal
[15] = test system: Mus musculus; assay: Percentage increase in life span of treated mice implanted intraperitoneally with P-388 leukemia sensitive cells compared with controls at a dose of 67 mg/kg.; assay type: functional; details: P388, ip, route intraperitoneal; outline: as §2
[16] = test system: Mus musculus; assay: Median survival time of 15 mice implanted intraperitoneally with P-388 leukemia sensitive cells at a dose of 67 mg/kg.; assay type: functional; details: route intraperitoneal
[17] = test system: Mus musculus; assay: Percentage increase in life span of treated mice implanted intraperitoneally with P-388 leukemia sensitive cells compared with controls at a dose of 100 mg/kg.; assay type: functional; details: P388, ip, route intraperitoneal; outline: as §2
[18] = test system: Mus musculus; assay: Percentage increase in life span of treated mice implanted intraperitoneally with P-388 leukemia resistant cells compared with controls at a dose of 150 mg/kg.; assay type: functional; details: P388, ip, route intraperitoneal; outline: as §2
[19] = test system: Mus musculus; assay: Average percentage weight change on day 5 in mice implanted intraperitoneally with P-388 leukemia resistant cells at a dose of 150 mg/kg.; assay type: functional; details: route intraperitoneal; outline: as §3
[20] = test system: Mus musculus; assay: Average percentage weight change on day 5 in mice implanted intraperitoneally with P-388 leukemia resistant cells at a dose of 67 mg/kg.; assay type: functional; details: route intraperitoneal; outline: as §3
[21] = test system: Mus musculus; assay: Median survival time of 15 mice implanted intraperitoneally with P-388 leukemia sensitive cells at a dose of 30 mg/kg.; assay type: functional; details: route intraperitoneal; outline: as §2
[22] = test system: Mus musculus; assay: Percentage increase in life span of treated mice implanted intraperitoneally with P-388 leukemia sensitive cells compared with controls at a dose of 30 mg/kg.; assay type: functional; details: P388, ip, route intraperitoneal; outline: as §2
[23] = test system: Mus musculus; assay: Average percentage weight change on day 5 in mice implanted intraperitoneally with P-388 leukemia resistant cells at a dose of 30 mg/kg.; assay type: functional; details: route intraperitoneal; outline: as §2
[24] = test system: Mus musculus; assay: Percentage increase in life span of treated mice implanted intraperitoneally with P-388 leukemia resistant cells compared with controls at a dose of 30 mg/kg.; assay type: functional; details: P388, ip, route intraperitoneal; outline: as §2
[25] = test system: Mus musculus; assay: Median survival time of 15 mice implanted intraperitoneally with P-388 leukemia resistant cells at a dose of 20 mg/kg.; assay type: functional; details: route intraperitoneal
[26] = test system: Mus musculus; assay: Average percentage weight change on day 5 in mice implanted intraperitoneally with P-388 leukemia sensitive cells at a dose of 20 mg/kg.; assay type: functional; details: route intraperitoneal; outline: as §2
[27] = test system: Mus musculus; assay: Median survival time of 15 mice implanted intraperitoneally with P-388 leukemia resistant cells at a dose of 30 mg/kg.; assay type: functional; details: route intraperitoneal
[28] = test system: Mus musculus; assay: Percentage increase in life span of treated mice implanted intraperitoneally with P-388 leukemia resistant cells compared with controls at a dose of 40 mg/kg.; assay type: functional; details: P388, ip, route intraperitoneal; outline: as §2
[29] = test system: Mus musculus; assay: Percentage increase in life span of treated mice implanted intraperitoneally with P-388 leukemia sensitive cells compared with controls at a dose of 20 mg/kg.; assay type: functional; details: P388, ip, route intraperitoneal; outline: as §2
[30] = test system: Mus musculus; assay: Average percentage weight change on day 5 in mice implanted intraperitoneally with P-388 leukemia sensitive cells at a dose of 30 mg/kg.; assay type: functional; details: route intraperitoneal; outline: as §2
[31] = test system: Mus musculus; assay: Median survival time of 15 mice implanted intraperitoneally with P-388 leukemia sensitive cells at a dose of 20 mg/kg.; assay type: functional; details: route intraperitoneal
[32] = test system: Mus musculus; assay: Percentage increase in life span of treated mice implanted intraperitoneally with P-388 leukemia resistant cells compared with controls at a dose of 20 mg/kg.; assay type: functional; details: P388, ip, route intraperitoneal; outline: as §2
[33] = test system: Mus musculus; assay: Average percentage weight change on day 5 in mice implanted intraperitoneally with P-388 leukemia resistant cells at a dose of 20 mg/kg.; assay type: functional; details: route intraperitoneal; outline: as §2
[34] = test system: Mus musculus; assay: Median survival time of 15 mice implanted intraperitoneally with P-388 leukemia resistant cells at a dose of 40 mg/kg.; assay type: functional; details: route intraperitoneal
[35] = test system: Mus musculus; assay: Average percentage weight change on day 5 in mice implanted intraperitoneally with P-388 leukemia resistant cells at a dose of 40 mg/kg.; assay type: functional; details: route intraperitoneal; outline: as §2
[36] = test system: Mus musculus; assay: Average percentage weight change on day 5 in mice implanted intraperitoneally with P-388 leukemia sensitive cells for a dose of 100 mg/kg.; assay type: functional; details: route intraperitoneal; outline: as §3
[37] = test system: Mus musculus; assay: Median survival time of […] implanted intraperitoneally with P-388 leukemia resistant cells for a dose of 100 mg/kg.; assay type: functional; details: route intraperitoneal
[38] = test system: Mus musculus; assay: Percentage increase in life span of treated mice implanted intraperitoneally with P-388 leukemia sensitive cells compared with controls for a dose of 100 mg/kg.; assay type: functional; details: P388, ip, route intraperitoneal
Outline: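 Male BDF1 mice (six per group, about 22 g) inoculated ip with 1 × 10^6 P-388/0 leukemia cells on day 0. Drugs given ip daily for 5 consecutive days starting 24 h after implantation, in 0.9% saline or Emulphor 620 vehicle. Animals followed until death. %ILS = (T/C − 1) × 100 from median survival of treated versus saline-treated controls.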

[39] = test system: Mus musculus; assay: Average percentage weight change on day 5 in mice implanted intraperitoneally with P-388 leukemia resistant cells for a dose of 100 mg/kg.; assay type: functional; details: route intraperitoneal; outline: as §3
[40] = test system: Mus musculus; assay: Median survival time of […] implanted intraperitoneally with P-388 leukemia sensitive cells for a dose of 100 mg/kg.; assay type: functional; details: route intraperitoneal
[41] = test system: Mus musculus; assay: Percentage increase in life span of treated mice implanted intraperitoneally with P-388 leukemia resistant cells compared with controls for a dose of 100 mg/kg.; assay type: functional; details: P388, ip, route intraperitoneal; outline: as §2

C=CC=O [ACROLEIN]
IC50 [1]: 50 µM | IC50 [2]: 50 µM

O=c1[nH]c(=O)n([C@H]2C[C@H](O)[C@@H](CO)O2)cc1F [FLOXURIDINE]
ILS at 67 mg/kg [3]: 9% | MST [4]: 12 days | Weight change [5]: -2% | Weight change [6]: -10% | MST [7]: 13 days | MST [8]: 13 days | ILS at 100 mg/kg [9]: 18% | MST [10]: 20 days | Weight change [11]: -5% | ILS at 150 mg/kg [12]: 82% | Weight change [13]: -4% | MST [14]: 19 days | ILS at 67 mg/kg [15]: 45% | MST [16]: 16 days | ILS at 100 mg/kg [17]: 73% | ILS at 150 mg/kg [18]: 18% | Weight change [19]: -10% | Weight change [20]: -6%

O=c1[nH]cc(F)c(=O)[nH]1 [FLUOROURACIL]
MST [21]: 17 days | ILS at 30 mg/kg [22]: 55% | Weight change [23]: -15% | ILS at 30 mg/kg [24]: -18% | MST [25]: 10 days | Weight change [26]: -5% | MST [27]: 9 days | ILS at 40 mg/kg [28]: -18% | ILS at 20 mg/kg [29]: 45% | Weight change [30]: -15% | IC50 [1]: 100 µM | MST [31]: 16 days | ILS at 20 mg/kg [32]: -9% | Weight change [33]: -6% | MST [34]: 9 days | Weight change [35]: -18% | IC50 [2]: 5 µM

O=S(=O)([O-])CCS.[Na+] [MESNA]
Weight change [36]: 10% | MST [37]: 11 days | ILS at 100 mg/kg [38]: 0% | Weight change [39]: 12% | MST [40]: 11 days | ILS at 100 mg/kg [41]: 0%
